Results from ChEMBL document CHEMBL1134551, “The effect of 1,3-diaryl-[1H]-pyrazole-4-acetamides on glucose utilization in ob/ob mice” (2001).

What was measured:
[1] = test system: Mus musculus; assay: Percentage efficacy to normalize the blood glucose levels to that of normal mouse in ob/ob mouse after 3 days and 4 hours of 100 mg/kg dose administration; Nonsignificant; format: functional, organism-based; parameters: dose 100 mg/kg
Summary of the method: (§1)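 Adult male C57BL ob/ob mice, n = 6/group, matched on day-0 blood glucose; non-diabetic animals (<150 mg/dL basal) excluded. Oral dosing each morning days 1-3 in 0.5% CMC with 0.2% Tween-80. Tail-nick blood glucose by YSI analyzer. % efficacy = {1 − ([glc]cpd − 100)/([glc]veh − 100)} × 100. Significance by t-test vs vehicle, p < 0.05.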

[2] = test system: Mus musculus; assay: Percentage efficacy to normalize the blood glucose levels to that of normal mouse in ob/ob mouse after 3 days and 8 hours of 100 mg/kg dose administration.; format: functional; summary of the method: as §1
[3] = test system: Mus musculus; assay: Percentage efficacy to normalize the blood glucose levels to that of normal mouse in ob/ob mouse after 3 days and 8 hours of 100 mg/kg dose administration; Nonsignificant; format: functional, organism-based; parameters: dose 100 mg/kg; summary of the method: as §1
[4] = test system: Mus musculus; assay: Percentage efficacy to normalize the blood glucose levels to that of normal mouse in ob/ob mouse after 3 days and 8 hours of 300 mg/kg dose administration.; format: functional; summary of the method: as §1
[5] = test system: Mus musculus; assay: Percentage efficacy to normalize the blood glucose levels to that of normal mouse in ob/ob mouse after 3 days and 4 hours of 300 mg/kg dose administration.; format: functional; summary of the method: as §1
[6] = test system: Mus musculus; assay: Percentage efficacy to normalize the blood glucose levels to that of normal mouse in ob/ob mouse after 3 days and 4 hours of 100 mg/kg dose administration.; format: functional; summary of the method: as §1
[7] = test system: Mus musculus; assay: Percentage efficacy to normalize the blood glucose levels to that of normal mouse in ob/ob mouse after 3 days and 8 hours of 300 mg/kg dose administration; Nonsignificant; format: functional, organism-based; parameters: dose 300 mg/kg; summary of the method: as §1
[8] = test system: Mus musculus; assay: Percentage efficacy to normalize the blood glucose levels to that of normal mouse in ob/ob mouse after 3 days and 4 hours of 30 mg/kg dose administration.; format: functional; summary of the method: as §1
[9] = species on record: Mus musculus; assay: Effective dose for glucose lowering in ob/ob mice; format: functional
Summary of the method: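 ob/ob mice, once-daily oral dosing for 3 days in 0.5% CMC/0.2% Tween-80, or in 40% microemulsion (Cremophor RH40, corn oil-monoglyceride, propylene glycol, ethanol) where stated; tail-nick blood glucose. % efficacy computed as below at selected doses; ED50 from sigmoidal fit of dose-response curve.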

[10] = test system: Mus musculus; assay: Percentage efficacy to normalize the blood glucose levels to that of normal mouse in ob/ob mouse after 3 days and 8 hours of 30 mg/kg dose administration.; format: functional; summary of the method: as §1
[11] = test system: Mus musculus; assay: Percentage efficacy to normalize the blood glucose levels to that of normal mouse in ob/ob mouse after 3 days and 4 hours of 300 mg/kg dose administration; Nonsignificant; format: functional, organism-based; parameters: dose 300 mg/kg; summary of the method: as §1
[12] = test system: Mus musculus; assay: Percentage efficacy to normalize the blood glucose levels to that of normal mouse in ob/ob mouse after 3 days and 4 hours of 30 mg/kg dose administration; Nonsignificant; format: functional, organism-based; parameters: dose 30 mg/kg; summary of the method: as §1

SMILES: COc1ccc(-c2nn(-c3cccc(C(F)(F)F)c3)cc2CC(=O)N(C)C)cc1OC
- Efficacy [1]: Not significant
- Efficacy [2]: 85%

SMILES: Cc1cccc(-n2cc(CC(=O)N(C)C)c(-c3ccc(Cl)c(Cl)c3)n2)c1
- Efficacy [3]: Not significant
- Efficacy [1]: Not significant

SMILES: CN(C)C(=O)Cc1cn(-c2ccc(Cl)c(Cl)c2)nc1-c1ccc(Cl)c(Cl)c1
- Efficacy [4]: 53%
- Efficacy [5]: 34%

SMILES: CN(C)C(=O)Cc1cn(-c2cccc(C(F)(F)F)c2)nc1-c1ccc2c(c1)Cc1ccccc1C2
- Efficacy [6]: 79%
- Efficacy [2]: 70%

SMILES: CN(C)C(=O)Cc1cn(-c2cccc(C(F)(F)F)c2)nc1-c1ccc2oc3ccccc3c2c1
- Efficacy [3]: Not significant
- Efficacy [1]: Not significant

SMILES: CN(C)C(=O)Cc1cn(-c2cccc(C(F)(F)F)c2)nc1-c1ccc2c(c1)CCc1ccccc1-2
- Efficacy [6]: 87%
- Efficacy [2]: 111%

SMILES: CN(C)C(=O)Cc1cn(-c2cc(Cl)cc(Cl)c2)nc1-c1ccc(Cl)c(Cl)c1
- Efficacy [7]: Not significant
- Efficacy [5]: 52%

SMILES: CN(C)C(=O)Cc1cn(-c2cccc(C(F)(F)F)c2)nc1-c1ccc(-c2ccccc2)cc1
- Efficacy [6]: 84%
- Efficacy [8]: 80%
- Efficacy [2]: 69%
- ED50 [9]: 1.3 mg/kg/day
- Efficacy [10]: 94%

SMILES: O=C(Cc1cn(-c2cccc(C(F)(F)F)c2)nc1-c1ccc(Cl)c(Cl)c1)N(Cc1ccccc1)Cc1ccccc1
- Efficacy [6]: 52%
- Efficacy [2]: 49%

SMILES: CN(C)C(=O)Cc1cn(-c2cc(C(F)(F)F)cc(C(F)(F)F)c2)nc1-c1ccc(Cl)c(Cl)c1
- Efficacy [7]: Not significant
- Efficacy [11]: Not significant

SMILES: CN1CCN(C(=O)Cc2cn(-c3cccc(C(F)(F)F)c3)nc2-c2ccc(Cl)c(Cl)c2)CC1
- Efficacy [7]: Not significant
- Efficacy [5]: 54%

SMILES: O=C(O)Cc1cn(-c2cccc(C(F)(F)F)c2)nc1-c1ccc(Cl)c(Cl)c1
- Efficacy [7]: Not significant
- Efficacy [11]: Not significant

SMILES: CN(C)C(=O)Cc1cn(-c2cccc(C(F)(F)F)c2)nc1-c1ccc2c(ccc3ccccc32)c1
- Efficacy [6]: 90%
- Efficacy [2]: 71%

SMILES: Cc1ccc(-c2nn(-c3cccc(C(F)(F)F)c3)cc2CC(=O)N(C)C)cc1
- Efficacy [4]: 36%
- Efficacy [5]: 58%

SMILES: CN(C)C(=O)Cc1cn(-c2cccc(C(F)(F)F)c2)nc1-c1ccc(C(C)(C)C)cc1
- Efficacy [3]: Not significant
- Efficacy [1]: Not significant

SMILES: CN(C)C(=O)Cc1cn(-c2cccc(C(F)(F)F)c2)nc1-c1cccc(-c2ccccc2)c1
- Efficacy [3]: Not significant
- Efficacy [1]: Not significant

SMILES: O=C(Cc1cn(-c2cccc(C(F)(F)F)c2)nc1-c1ccc(Cl)c(Cl)c1)N1CCN(C(c2ccccc2)c2ccccc2)CC1
- Efficacy [1]: Not significant
- Efficacy [12]: Not significant
- Efficacy [2]: 45%
- Efficacy [10]: 48%

SMILES: CN(C)C(=O)Cc1cn(-c2cccc(C(F)(F)F)c2)nc1-c1ccc2c(c1)C(=O)c1ccccc1-2
- Efficacy [6]: 107%
- Efficacy [2]: 78%

SMILES: CN(C)C(=O)Cc1cn(-c2ccc(Cl)cc2)nc1-c1ccc(Cl)c(Cl)c1
- Efficacy [4]: 52%
- Efficacy [5]: 47%

SMILES: CN(C)C(=O)Cc1cn(-c2cccc(C(F)(F)F)c2)nc1-c1ccc2c(c1)Cc1ccccc1-2
- Efficacy [6]: 87%
- Efficacy [8]: 113%
- Efficacy [2]: 57%
- ED50 [9]: 0.05 mg/kg/day
- Efficacy [10]: 115%

SMILES: CN(C(=O)Cc1cn(-c2cccc(C(F)(F)F)c2)nc1-c1ccc(Cl)c(Cl)c1)c1ccccc1
- Efficacy [7]: Not significant
- Efficacy [5]: 57%

SMILES: CN(C)C(=O)Cc1cn(-c2cccc(C(F)(F)F)c2)nc1-c1ccc(-c2ccc(-c3ccccc3)cc2)cc1
- Efficacy [3]: Not significant
- Efficacy [1]: Not significant

SMILES: CN(C)C(=O)Cc1cn(-c2cccc(C(F)(F)F)c2)nc1-c1ccc(Oc2ccccc2)cc1
- Efficacy [3]: Not significant
- Efficacy [1]: Not significant

SMILES: O=C(Cc1cn(-c2cccc(C(F)(F)F)c2)nc1-c1ccc(Cl)c(Cl)c1)NO
- Efficacy [7]: Not significant
- Efficacy [11]: Not significant

SMILES: CN(C)C(=O)Cc1cn(-c2ccc(F)cc2)nc1-c1ccc(Cl)c(Cl)c1
- Efficacy [4]: 39%
- Efficacy [5]: 84%

SMILES: O=C(Cc1cn(-c2cccc(C(F)(F)F)c2)nc1-c1ccc(Cl)c(Cl)c1)N1CCOCC1
- Efficacy [7]: Not significant
- Efficacy [11]: Not significant

SMILES: CN(C)C(=O)Cc1cn(-c2cccc(C(F)(F)F)c2)nc1-c1ccc(Cl)c(Cl)c1
- Efficacy [4]: 63%
- Efficacy [11]: Not significant
